# Measurements: ChEMBL document CHEMBL3393033, “6-(Azaindol-2-yl)pyridine-3-sulfonamides as potent and selective inhibitors targeting hepatitis C virus NS4B” (Bioorg Med Chem Lett, 2015)
# Activity calls are given as the source filed them. No cut-off for these calls is given here.
# Columns and labels:
# [1] = Toxicity in human HuH7 cells infected with genotype 1b Hepatitis C virus bicistronic replicon Con1 assessed as reduction in GAPDH RNA after 3 days by RT-PCR analysis; type: cell-based, Huh-7
# Outline: (§1)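 Huh7 cells carrying a genotype 1b (Con1) bicistronic HCV replicon seeded at 5000 cells/well. Compound added at a final DMSO concentration of 0.5%, then incubated at 37°C for 3 days. Replicon RNA, and GAPDH RNA as the endogenous selectivity control, quantified by real-time RT-PCR. Values are the average of at least two independent determinations.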
# [2] = AUC (0 to 6 hrs) in Sprague-Dawley rat plasma at 10 mg/kg, po administered as single dose by LC-MS/MS analysis; type: ADME, organism-based; parameters: time < 6 hr, dose 10 mg/kg, route oral
# Outline: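 Male Sprague Dawley rats (n = 2) were dosed once orally at 10 mg/kg. Compound was lyophilized from acetonitrile/water (1:1) and given as a suspension in 0.4% hydroxypropyl methylcellulose. Plasma was sampled at 30 min and at 1, 2, 3, 4 and 6 h post-dose for LC-MS/MS. AUC is over 0–6 h.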
# [3] = Ratio of plasma concentration in po dosed dog at 8 hrs to EC50 for genotype 1b Hepatitis C virus bicistronic replicon Con1 infected in human Huh7 cells; type: ADME, organism-based, Huh-7; conditions: in vivo
# Outline: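 Dogs: male beagles (n = 2) dosed orally at 2 mg/kg as a suspension in 0.4% hydroxypropyl methylcellulose. Plasma concentration at 8 h post-dose was measured by LC-MS/MS and divided by the replicon 1b EC₅₀.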
# [4] = Ratio of drug level in liver to plasma Sprague-Dawley rat plasma at 10 mg/kg, po administered as single dose by LC-MS/MS analysis; type: ADME, organism-based; parameters: dose 10 mg/kg, route oral
# Outline: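 Male Sprague Dawley rats (n = 2) received 10 mg/kg orally as a suspension in 0.4% hydroxypropyl methylcellulose, after lyophilization from acetonitrile/water (1:1). Liver and plasma concentrations were measured at 6 h post-dose by LC-MS/MS and expressed as a liver/plasma ratio.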
# [5] = Ratio of plasma concentration in Sprague-Dawley rat at 10 mg/kg, po administered as single dose after 6 hrs to EC50 for genotype 1b Hepatitis C virus bicistronic replicon Con1 infected in human HuH7 cells; type: ADME, organism-based, Huh-7; parameters: dose 10 mg/kg, route oral; conditions: in vivo
# Outline: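 Male Sprague Dawley rats (n = 2) received a single 10 mg/kg oral dose in 0.4% hydroxypropyl methylcellulose suspension. Plasma concentration at 6 h post-dose was measured by LC-MS/MS and divided by the Con1 1b replicon EC₅₀ from the Huh7 RT-PCR assay.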
# [6] = AUC (0 to 24 hrs) in monkey at 3 mg/kg, po by LC-MS/MS analysis; conditions: cynomolgus monkey, plasma
# Hepatitis C virus [7] = assay: Antiviral activity against HCV genotype 1b Con1 replicon cells expressing NS4B F98C mutant grown under serial passage in presence of 1x to 30x EC90 level of compound assessed as reduction in replicon RNA levels relative to wild type HCV genotype 1b Con1; type: functional, Hepacivirus hominis
# [8] = Ratio of plasma concentration in po dosed monkey at 8 hrs to EC50 for genotype 1b Hepatitis C virus bicistronic replicon Con1 infected in human Huh7 cells; type: ADME, organism-based, Huh-7; conditions: in vivo
# Outline: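 Monkeys: male cynomolgus (n = 2) dosed orally at 3 mg/kg as a suspension in 0.4% hydroxypropyl methylcellulose. Plasma level at 8 h post-dose was measured by LC-MS/MS and expressed relative to the replicon 1b EC₅₀.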
# Hepacivirus hominis [9] = assay: Inhibition of Hepatitis C virus NS5B polymerase up to 10000 nM
# Hepacivirus hominis [10] = assay: Inhibition of Hepatitis C virus NS3 protease up to 10000 nM
# Hepatitis C virus [11] = assay: Antiviral activity against genotype 1b Hepatitis C virus bicistronic replicon Con1 infected in human HuH7 cells after 3 days by RT-PCR analysis; type: functional, cell-based, Hepacivirus hominis; conditions: genotype 1b Con1, Huh-7, 72 h; outline: as §1
# Hepatitis C virus [12] = assay: Antiviral activity against HCV genotype 1b Con1 replicon cells expressing NS4B V105M mutant grown under serial passage in presence of 1x to 30x EC90 level of compound assessed as reduction in replicon RNA levels relative to wild type HCV genotype 1b Con1; type: functional, Hepacivirus hominis
# [13] = AUC (0 to 24 hrs) in dog plasma at 2 mg/kg, po by LC-MS/MS analysis; type: ADME, organism-based, Canis lupus familiaris; parameters: time < 24 hr, dose 2 mg/kg, route oral
# Outline: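 Male beagle dogs (n = 2) were dosed orally at 2 mg/kg. Compound was lyophilized from acetonitrile/water (1:1) and given as a suspension in 0.4% hydroxypropyl methylcellulose. Plasma was collected at 30 min and at 1, 2, 4, 8 and 24 h for LC-MS/MS.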
smiles,measurement,setting,value
COc1cnc2c(c1)c(C#N)c(-c1ccc(S(=O)(=O)N[C@@H](C)C(F)(F)F)cn1)n2C1CCC1,IC50 at 3 days,[1],> 9 µM
same,AUC(0-t) at 6 h,[2],7.61 µM·h
same,Ratio,[3],6
same,Kp,[4],14
same,Ratio,[5],30
same,AUC(0-t) at 24 h,[6],2.28 µM·h
same,fold change (FC),Hepatitis C virus [7],25
same,Ratio,[8],4
same,inhibition,Hepacivirus hominis [9],inactive
same,inhibition,Hepacivirus hominis [10],inactive
same,EC50,Hepatitis C virus [11],27 nM
same,fold change (FC),Hepatitis C virus [12],17
same,AUC(0-t) at 24 h,[13],4.18 µM·h
C[C@H](NS(=O)(=O)c1ccc(-c2c(C#N)c3cc(Cl)cnc3n2C2CCC2)nc1)C(F)(F)F,IC50 at 3 days,[1],> 10 µM
same,AUC(0-t) at 6 h,[2],2.39 µM·h
same,Ratio,[3],12
same,Kp,[4],23
same,Ratio,[5],22
same,AUC(0-t) at 24 h,[6],1.03 µM·h
same,Ratio,[8],2
same,EC50,Hepatitis C virus [11],17 nM
same,AUC(0-t) at 24 h,[13],4.08 µM·h
C[C@H](NS(=O)(=O)c1ccc(-c2c(C#N)c3cnc(OC(F)F)nc3n2C2CCC2)nc1)C(F)(F)F,IC50 at 3 days,[1],> 10 µM
same,EC50,Hepatitis C virus [11],970 nM
Cc1cc2c(C#N)c(-c3ccc(S(=O)(=O)N[C@@H](C)C(F)(F)F)cn3)n(C3CCC3)c2cn1,IC50 at 3 days,[1],> 10 µM
same,EC50,Hepatitis C virus [11],1400 nM
CC(C)Oc1cnc2c(c1)c(C#N)c(-c1ccc(S(=O)(=O)N[C@@H](C)C(F)(F)F)cn1)n2C1CCC1,IC50 at 3 days,[1],> 10 µM
same,EC50,Hepatitis C virus [11],7600 nM
COc1ncc2c(C#N)c(-c3ccc(S(=O)(=O)N[C@@H](C)C(F)(F)F)cn3)n(C3CCC3)c2n1,IC50 at 3 days,[1],> 10 µM
same,EC50,Hepatitis C virus [11],240 nM
COc1cnc2c(c1)c(C#N)c(-c1ccc(S(=O)(=O)N[C@@H](C)C(F)(F)F)cn1)n2CC1CC1,IC50 at 3 days,[1],7.9 µM
same,EC50,Hepatitis C virus [11],300 nM
CCOc1cnc2c(c1)c(C#N)c(-c1ccc(S(=O)(=O)N[C@@H](C)C(F)(F)F)cn1)n2C1CCC1,IC50 at 3 days,[1],> 10 µM
same,EC50,Hepatitis C virus [11],200 nM
C[C@H](NS(=O)(=O)c1ccc(-c2c(C#N)c3cc(C4CC4)cnc3n2C2CCC2)nc1)C(F)(F)F,IC50 at 3 days,[1],> 10 µM
same,AUC(0-t) at 6 h,[2],10.2 µM·h
same,Kp,[4],11
same,Ratio,[5],32
same,EC50,Hepatitis C virus [11],40 nM
C[C@H](NS(=O)(=O)c1ccc(-c2c(C#N)c3cc(F)cnc3n2C2CCC2)nc1)C(F)(F)F,IC50 at 3 days,[1],> 10 µM
same,AUC(0-t) at 6 h,[2],8.78 µM·h
same,Kp,[4],6
same,Ratio,[5],23
same,EC50,Hepatitis C virus [11],46 nM
C[C@H](NS(=O)(=O)c1ccc(-c2c(C#N)c3cc(Cl)cnc3n2CC2CC2)nc1)C(F)(F)F,IC50 at 3 days,[1],> 10 µM
same,EC50,Hepatitis C virus [11],39 nM
Cc1cnc2c(C#N)c(-c3ccc(S(=O)(=O)N[C@@H](C)C(F)(F)F)cn3)n(C3CCC3)c2c1,IC50 at 3 days,[1],> 10 µM
same,EC50,Hepatitis C virus [11],119 nM
COc1ccc2c(C#N)c(-c3ccc(S(=O)(=O)N[C@@H](C)C(F)(F)F)cn3)n(C3CCC3)c2n1,IC50 at 3 days,[1],9.7 µM
same,EC50,Hepatitis C virus [11],960 nM
C[C@H](NS(=O)(=O)c1ccc(-c2c(C#N)c3cc(Cl)ncc3n2C2CCC2)nc1)C(F)(F)F,IC50 at 3 days,[1],> 10 µM
same,EC50,Hepatitis C virus [11],530 nM
C[C@H](NS(=O)(=O)c1ccc(-c2c(C#N)c3cccnc3n2C2CCC2)nc1)C(F)(F)F,IC50 at 3 days,[1],> 10 µM
same,EC50,Hepatitis C virus [11],217 nM
C[C@H](NS(=O)(=O)c1ccc(-c2c(C#N)c3cnc(Cl)cc3n2C2CCC2)nc1)C(F)(F)F,IC50 at 3 days,[1],1.31 µM
same,EC50,Hepatitis C virus [11],260 nM
CCCOc1cnc2c(c1)c(C#N)c(-c1ccc(S(=O)(=O)N[C@@H](C)C(F)(F)F)cn1)n2C1CCC1,IC50 at 3 days,[1],> 10 µM
same,EC50,Hepatitis C virus [11],2150 nM
C[C@H](NS(=O)(=O)c1ccc(-c2c(C#N)c3cc(OC(F)F)cnc3n2C2CCC2)nc1)C(F)(F)F,IC50 at 3 days,[1],> 10 µM
same,AUC(0-t) at 6 h,[2],9.37 µM·h
same,Kp,[4],7
same,Ratio,[5],36
same,EC50,Hepatitis C virus [11],50 nM
Cc1cnc2c(c1)c(C#N)c(-c1ccc(S(=O)(=O)N[C@@H](C)C(F)(F)F)cn1)n2C1CCC1,IC50 at 3 days,[1],> 10 µM
same,AUC(0-t) at 6 h,[2],6.92 µM·h
same,Ratio,[3],14
same,Kp,[4],9
same,Ratio,[5],55
same,AUC(0-t) at 24 h,[6],0.641 µM·h
same,Ratio,[8],1
same,EC50,Hepatitis C virus [11],13 nM
same,AUC(0-t) at 24 h,[13],5.67 µM·h
Cc1cnc2c(c1)c(C#N)c(-c1ncc(S(=O)(=O)N[C@@H](C)C(F)(F)F)cn1)n2C1CCC1,IC50 at 3 days,[1],> 10 µM
same,EC50,Hepatitis C virus [11],160 nM
CCc1cnc2c(c1)c(C#N)c(-c1ccc(S(=O)(=O)N[C@@H](C)C(F)(F)F)cn1)n2C1CCC1,IC50 at 3 days,[1],> 5.16 µM
same,AUC(0-t) at 6 h,[2],2.63 µM·h
same,Kp,[4],13
same,Ratio,[5],27
same,EC50,Hepatitis C virus [11],15 nM
Cc1cnc2c(c1)c(C#N)c(-c1ccc(S(=O)(=O)N[C@@H](C)C(F)(F)F)cc1)n2C1CCC1,IC50 at 3 days,[1],> 10 µM
same,EC50,Hepatitis C virus [11],87 nM
COc1cnc2c(c1)c(C#N)c(-c1ccc(S(=O)(=O)N[C@@H](C)C(F)(F)F)cn1)n2C1CCCC1,IC50 at 3 days,[1],> 10 µM
same,EC50,Hepatitis C virus [11],150 nM
C[C@H](NS(=O)(=O)c1ccc(-c2c(C#N)c3cc(C(F)(F)F)cnc3n2C2CCC2)nc1)C(F)(F)F,IC50 at 3 days,[1],> 10 µM
same,AUC(0-t) at 6 h,[2],5.83 µM·h
same,Ratio,[3],125
same,Kp,[4],44
same,Ratio,[5],503
same,AUC(0-t) at 24 h,[6],5.44 µM·h
same,Ratio,[8],105
same,EC50,Hepatitis C virus [11],2 nM
same,AUC(0-t) at 24 h,[13],8.16 µM·h
Cc1ccc2c(C#N)c(-c3ccc(S(=O)(=O)N[C@@H](C)C(F)(F)F)cn3)n(C3CCC3)c2n1,IC50 at 3 days,[1],> 10 µM
same,EC50,Hepatitis C virus [11],87 nM
C[C@H](NS(=O)(=O)c1ccc(-c2c(C#N)c3ccc(Cl)nc3n2C2CCC2)nc1)C(F)(F)F,IC50 at 3 days,[1],6.3 µM
same,EC50,Hepatitis C virus [11],700 nM
C[C@H](NS(=O)(=O)c1ccc(-c2c(C#N)c3ncc(Cl)cc3n2C2CCC2)nc1)C(F)(F)F,IC50 at 3 days,[1],2.5 µM
same,EC50,Hepatitis C virus [11],94 nM
Cc1cc2c(cn1)c(C#N)c(-c1ccc(S(=O)(=O)N[C@@H](C)C(F)(F)F)cn1)n2C1CCC1,IC50 at 3 days,[1],> 10 µM
same,EC50,Hepatitis C virus [11],230 nM
C[C@H](NS(=O)(=O)c1ccc(-c2c(C#N)c3cc(Cl)cnc3n2C2CCCC2)nc1)C(F)(F)F,IC50 at 3 days,[1],> 10 µM
same,AUC(0-t) at 6 h,[2],6.84 µM·h
same,Ratio,[3],2
same,Kp,[4],19
same,Ratio,[5],40
same,AUC(0-t) at 24 h,[6],0.29 µM·h
same,Ratio,[8],0.3
same,EC50,Hepatitis C virus [11],27 nM
same,AUC(0-t) at 24 h,[13],2.07 µM·h
